Laboratory results from ChEMBL document CHEMBL1147377, “Knerachelins A and B, antibacterial phenylacylphenols from Knema furfuracea” (1993).
Values after ≈ are worked out from the molar mass of the structure shown. Active and inactive are the calls of the source. The calls are words filed in the database; no cut-off is given here.

Columns and labels:
Staphylococcus aureus [1] = assay: Antibacterial activity against Staphylococcus aureus IP 8203 after 24 hrs by agar dilution method; assay type: functional
Outline: (§1)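 MIC by microplate titration in agar medium (agar dilution). Compounds dissolved in DMSO. Incubation at 37° for 24 h (the 24 h/37° conditions are stated for the bioguiding agar diffusion test against S. aureus 209 P).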

Staphylococcus aureus [2] = assay: Antibacterial activity against Staphylococcus aureus 209P ATCC 6538 after 24 hrs by agar dilution method; assay type: functional; outline: as §1
Staphylococcus aureus [3] = assay: Antibacterial activity against Staphylococcus aureus ATCC 25923 after 24 hrs by agar dilution method; assay type: functional; settings: ATCC 25923, 24 h; outline: as §1
Staphylococcus aureus [4] = assay: Antibacterial activity against Staphylococcus aureus V. de G. 26109 after 24 hrs by agar dilution method; assay type: functional; outline: as §1
Staphylococcus aureus [5] = assay: Antibacterial activity against Staphylococcus aureus Duc after 24 hrs by agar dilution method; assay type: functional; outline: as §1
Staphylococcus aureus [6] = assay: Antibacterial activity against Staphylococcus aureus Duchaussoy after 24 hrs by agar dilution method; assay type: functional; outline: as §1
Streptococcus = assay: Antibacterial activity against Streptococcus A Dig 7 after 24 hrs by agar dilution method; assay type: functional; outline: as §1
Streptococcus pneumoniae [7] = assay: Antibacterial activity against Streptococcus pneumoniae 4314-03 after 24 hrs by agar dilution method; assay type: functional; outline: as §1
Streptococcus pneumoniae [8] = assay: Antibacterial activity against Streptococcus pneumoniae 6254.013 after 24 hrs by agar dilution method; assay type: functional; outline: as §1
Streptococcus pneumoniae [9] = assay: Antibacterial activity against Streptococcus pneumoniae 6176-23F after 24 hrs by agar dilution method; assay type: functional; outline: as §1
Enterococcus faecalis = assay: Antibacterial activity against Enterococcus faecalis ATCC 29212 after 24 hrs by agar dilution method; assay type: functional; settings: ATCC 29212, 24 h; outline: as §1
Enterococcus faecium = assay: Antibacterial activity against Enterococcus faecium ATCC 19581 after 24 hrs by agar dilution method; assay type: functional; settings: ATCC 19581, 24 h; outline: as §1
Escherichia coli [10] = assay: Antibacterial activity against Escherichia coli NIHJ-JC2 after 24 hrs by agar dilution method; assay type: functional; outline: as §1
Escherichia coli [11] = assay: Antibacterial activity against Escherichia coli V 2019 after 24 hrs by agar dilution method; assay type: functional; outline: as §1
Salmonella typhimurium = assay: Antibacterial activity against Salmonella Typhimurium IPL after 24 hrs by agar dilution method; assay type: functional, Salmonella enterica subsp. enterica serovar Typhimurium; settings: Salmonella enterica; outline: as §1
Klebsiella pneumoniae = assay: Antibacterial activity against Klebsiella pneumoniae IP 7824 caroli after 24 hrs by agar dilution method; assay type: functional; outline: as §1
Klebsiella aerogenes = assay: Antibacterial activity against Enterobacter aerogenes HM12 after 24 hrs by agar dilution method; assay type: functional; outline: as §1
Serratia marcescens = assay: Antibacterial activity against Serratia marcescens Guilpin 759 after 24 hrs by agar dilution method; assay type: functional; outline: as §1
Pseudomonas aeruginosa = assay: Antibacterial activity against Pseudomonas aeruginosa IPA 237 after 24 hrs by agar dilution method; assay type: functional; outline: as §1
Nucleic Acid [12] = assay: Induction of phiX174 replicative form 1 template DNA cleavage at 48 ug after 1 hr by propidium iodide staining; assay type: nucleic-acid assay
Outline: (§2)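 Reaction at pH 7.5, 15 µl final, with 50 mM sodium cacodylate, 100 ng ΦX174 RF I DNA and CuSO4 120 µM plus sample (24 or 48 µg). Incubated 1 h at 25°, stopped with EDTA. Run on 0.8% agarose at 80 V for 1.5 h in Tris-borate pH 8.0. Stained with propidium iodide 0.5 µg/ml; form II DNA scored.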

Nucleic Acid [13] = assay: Induction of phiX174 replicative form 1 template DNA cleavage at 24 ug after 1 hr by propidium iodide staining; assay type: nucleic-acid assay; outline: as §2

SMILES | MIC (Staphylococcus aureus [1]) [µg/mL] | MIC (Staphylococcus aureus [2]) [µg/mL] | MIC (Staphylococcus aureus [3]) [µg/mL] | MIC (Staphylococcus aureus [4]) [µg/mL] | MIC (Staphylococcus aureus [5]) [µg/mL] | MIC (Staphylococcus aureus [6]) [µg/mL] | MIC (Streptococcus) [µg/mL] | MIC (Streptococcus pneumoniae [7]) [µg/mL] | MIC (Streptococcus pneumoniae [8]) [µg/mL] | MIC (Streptococcus pneumoniae [9]) [µg/mL] | MIC (Enterococcus faecalis) [µg/mL] | MIC (Enterococcus faecium) [µg/mL] | MIC (Escherichia coli [10]) [µg/mL] | MIC (Escherichia coli [11]) [µg/mL] | MIC (Salmonella typhimurium) [µg/mL] | MIC (Klebsiella pneumoniae) [µg/mL] | MIC (Klebsiella aerogenes) [µg/mL] | MIC (Serratia marcescens) [µg/mL] | MIC (Pseudomonas aeruginosa) [µg/mL] | other results
COc1cc(O)c(C(=O)CCCCc2ccccc2)c(O)c1 [KNERACHELIN A] | 8 (≈ 26.6 µM) | 8 (≈ 26.6 µM) | 8 (≈ 26.6 µM) | 8 (≈ 26.6 µM) | 8 (≈ 26.6 µM) | 8 (≈ 26.6 µM) | 8 (≈ 26.6 µM) | 8 (≈ 26.6 µM) | 8 (≈ 26.6 µM) | 8 (≈ 26.6 µM) | 32 (≈ 107 µM) | 32 (≈ 107 µM) | > 128 | > 128 | > 128 | > 128 | > 128 | > 128 | > 128 | Activity (Nucleic Acid [12]): inactive
O=C(CCCCc1ccccc1)c1c(O)cccc1O [KNERACHELIN B] | 4 (≈ 14.8 µM) | 4 (≈ 14.8 µM) | 4 (≈ 14.8 µM) | 4 (≈ 14.8 µM) | 4 (≈ 14.8 µM) | 4 (≈ 14.8 µM) | 4 (≈ 14.8 µM) | 8 (≈ 29.6 µM) | 8 (≈ 29.6 µM) | 8 (≈ 29.6 µM) | 16 (≈ 59.2 µM) | 16 (≈ 59.2 µM) | > 128 | > 128 | > 128 | > 128 | > 128 | > 128 | > 128 | Activity (Nucleic Acid [13]): inactive
